Assay results reported in ChEMBL document CHEMBL5724801, “EUbOPEN Chemogenomics Library - Multiplex” (2024).
Where “and” joins values, the source holds several entries; their conditions need not be identical. Equal values may be shown once.

Tested on: HEK-293T
Assay: Multiplex assay against HEK293T
Assay type: toxicity, cell-based
Details: human
Method in brief: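 Values for tubulin, mitochondrial-mass and membrane-permeability phenotypes are per cents of cells with healthy nuclei. These cells were identified by CellPathfinder machine-learning gating of live cells that had been stained at seeding with Hoechst33342, BioTracker Green Microtubule Cytoskeleton Dye, MitoTracker Red and Annexin V Alexa Fluor 680 and imaged on a CQ1 microscope at 37°C and 5% CO2 after compound addition. The gating first set Hoechst high-intensity objects apart from normal cells, then split normal cells into healthy, pyknosed or fragmented nuclei, and pyknosed cells into mitotic or apoptotic.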

[1] = 12 h, 1 µM, compound concentration 1 uM
[2] = 12 h, 10 µM, compound concentration 10 uM
[3] = 24 h, 1 µM, compound concentration 1 uM
[4] = 24 h, 10 µM, compound concentration 10 uM
[5] = 48 h, 1 µM, compound concentration 1 uM
[6] = 48 h, 10 µM, compound concentration 10 uM

N#Cc1c(N)nc(SCc2csc(-c3ccc(Cl)cc3)n2)c(C#N)c1-c1ccc(OCCO)cc1 [CAPADENOSON]
Population Apoptotic (%) [1]: 36% and 54% | Population Fragmented Nuclei (%) [1]: 6% | Population Healthy Nuclei (%) [1]: 79% and 80% | Population Hoechst High Intensity Objects (%) [1]: 8% and 4% | Population Membrane Permeable-Phenotype (%) [1]: 0% | Population Mitochondria Different-Phenotype (%) [1]: 59% and 60% | Population Mitotic Cells (%) [1]: 63% and 45% | Population Normal (%) [1]: 91% and 95% | Population Pyknosed Nuclei (%) [1]: 13% and 12% | Population Tubulin-Different-Phenotype (%) [1]: 44% and 34% | Total Cell Count [1]: 373 and 375 | Population Apoptotic (%) [2]: 57% and 70% | Population Fragmented Nuclei (%) [2]: 7% and 6% | Population Healthy Nuclei (%) [2]: 75% and 73% | Population Hoechst High Intensity Objects (%) [2]: 12% and 14% | Population Membrane Permeable-Phenotype (%) [2]: 0% and 1% | Population Mitochondria Different-Phenotype (%) [2]: 82% and 85% | Population Mitotic Cells (%) [2]: 42% and 29% | Population Normal (%) [2]: 87% and 85% | Population Pyknosed Nuclei (%) [2]: 17% and 20% | Population Tubulin-Different-Phenotype (%) [2]: 62% and 63% | Total Cell Count [2]: 307 and 388 | Population Apoptotic (%) [3]: 36% and 37% | Population Fragmented Nuclei (%) [3]: 5% and 7% | Population Healthy Nuclei (%) [3]: 76% and 79% | Population Hoechst High Intensity Objects (%) [3]: 6% and 4% | Population Membrane Permeable-Phenotype (%) [3]: 2% and 0% | Population Mitochondria Different-Phenotype (%) [3]: 38% and 44% | Population Mitotic Cells (%) [3]: 63% and 62% | Population Normal (%) [3]: 93% and 95% | Population Pyknosed Nuclei (%) [3]: 17% and 12% | Population Tubulin-Different-Phenotype (%) [3]: 34% and 23% | Total Cell Count [3]: 450 and 456 | Population Apoptotic (%) [4]: 65% and 73% | Population Fragmented Nuclei (%) [4]: 8% and 4% | Population Healthy Nuclei (%) [4]: 68% | Population Hoechst High Intensity Objects (%) [4]: 14% and 13% | Population Membrane Permeable-Phenotype (%) [4]: 0% | Population Mitochondria Different-Phenotype (%) [4]: 94% and 89% | Population Mitotic Cells (%) [4]: 34% and 26% | Population Normal (%) [4]: 85% and 86% | Population Pyknosed Nuclei (%) [4]: 22% and 26% | Population Tubulin-Different-Phenotype (%) [4]: 62% and 61% | Total Cell Count [4]: 319 and 391 | Population Apoptotic (%) [5]: 31% and 32% | Population Fragmented Nuclei (%) [5]: 10% and 11% | Population Healthy Nuclei (%) [5]: 79% and 80% | Population Hoechst High Intensity Objects (%) [5]: 4% and 3% | Population Membrane Permeable-Phenotype (%) [5]: 1% and 2% | Population Mitochondria Different-Phenotype (%) [5]: 32% and 23% | Population Mitotic Cells (%) [5]: 68% and 67% | Population Normal (%) [5]: 95% and 96% | Population Pyknosed Nuclei (%) [5]: 10% and 8% | Population Tubulin-Different-Phenotype (%) [5]: 23% and 18% | Total Cell Count [5]: 621 and 787 | Population Apoptotic (%) [6]: 66% and 63% | Population Fragmented Nuclei (%) [6]: 11% and 12% | Population Healthy Nuclei (%) [6]: 68% and 73% | Population Hoechst High Intensity Objects (%) [6]: 12% and 10% | Population Membrane Permeable-Phenotype (%) [6]: 0% | Population Mitochondria Different-Phenotype (%) [6]: 89% and 88% | Population Mitotic Cells (%) [6]: 33% and 36% | Population Normal (%) [6]: 87% and 89% | Population Pyknosed Nuclei (%) [6]: 20% and 14% | Population Tubulin-Different-Phenotype (%) [6]: 67% and 64% | Total Cell Count [6]: 406 and 423

C[C@H]1[C@H]2CC[C@H]3[C@@H]4CC=C5C[C@@H](N(C)C)CC[C@]5(C)[C@H]4CC[C@]23CN1C [CONESSINE]
Population Apoptotic (%) [1]: 35% and 48% | Population Fragmented Nuclei (%) [1]: 5% and 4% | Population Healthy Nuclei (%) [1]: 78% and 85% | Population Hoechst High Intensity Objects (%) [1]: 6% and 8% | Population Membrane Permeable-Phenotype (%) [1]: 0% | Population Mitochondria Different-Phenotype (%) [1]: 39% and 58% | Population Mitotic Cells (%) [1]: 65% and 51% | Population Normal (%) [1]: 93% and 91% | Population Pyknosed Nuclei (%) [1]: 16% and 10% | Population Tubulin-Different-Phenotype (%) [1]: 26% and 22% | Total Cell Count [1]: 400 and 356 | Population Apoptotic (%) [2]: 35% and 59% | Population Fragmented Nuclei (%) [2]: 6% and 7% | Population Healthy Nuclei (%) [2]: 77% and 78% | Population Hoechst High Intensity Objects (%) [2]: 6% and 9% | Population Membrane Permeable-Phenotype (%) [2]: 1% and 0% | Population Mitochondria Different-Phenotype (%) [2]: 56% and 62% | Population Mitotic Cells (%) [2]: 65% and 40% | Population Normal (%) [2]: 93% and 90% | Population Pyknosed Nuclei (%) [2]: 15% and 14% | Population Tubulin-Different-Phenotype (%) [2]: 38% and 30% | Total Cell Count [2]: 419 and 384 | Population Apoptotic (%) [3]: 26% and 25% | Population Fragmented Nuclei (%) [3]: 9% and 8% | Population Healthy Nuclei (%) [3]: 80% and 81% | Population Hoechst High Intensity Objects (%) [3]: 5% and 4% | Population Membrane Permeable-Phenotype (%) [3]: 1% and 0% | Population Mitochondria Different-Phenotype (%) [3]: 22% and 34% | Population Mitotic Cells (%) [3]: 73% and 75% | Population Normal (%) [3]: 94% and 95% | Population Pyknosed Nuclei (%) [3]: 10% | Population Tubulin-Different-Phenotype (%) [3]: 17% and 16% | Total Cell Count [3]: 514 and 484 | Population Apoptotic (%) [4]: 27% and 47% | Population Fragmented Nuclei (%) [4]: 9% | Population Healthy Nuclei (%) [4]: 79% and 82% | Population Hoechst High Intensity Objects (%) [4]: 6% and 9% | Population Membrane Permeable-Phenotype (%) [4]: 1% and 0% | Population Mitochondria Different-Phenotype (%) [4]: 38% and 43% | Population Mitotic Cells (%) [4]: 72% and 52% | Population Normal (%) [4]: 93% and 90% | Population Pyknosed Nuclei (%) [4]: 11% and 7% | Population Tubulin-Different-Phenotype (%) [4]: 28% and 24% | Total Cell Count [4]: 572 and 474 | Population Apoptotic (%) [5]: 30% and 36% | Population Fragmented Nuclei (%) [5]: 9% and 10% | Population Healthy Nuclei (%) [5]: 82% and 83% | Population Hoechst High Intensity Objects (%) [5]: 2% and 4% | Population Membrane Permeable-Phenotype (%) [5]: 1% | Population Mitochondria Different-Phenotype (%) [5]: 18% and 20% | Population Mitotic Cells (%) [5]: 69% and 63% | Population Normal (%) [5]: 97% and 95% | Population Pyknosed Nuclei (%) [5]: 7% and 5% | Population Tubulin-Different-Phenotype (%) [5]: 12% and 11% | Total Cell Count [5]: 735 and 630 | Population Apoptotic (%) [6]: 27% and 36% | Population Fragmented Nuclei (%) [6]: 14% and 10% | Population Healthy Nuclei (%) [6]: 78% and 81% | Population Hoechst High Intensity Objects (%) [6]: 4% and 5% | Population Membrane Permeable-Phenotype (%) [6]: 1% and 0% | Population Mitochondria Different-Phenotype (%) [6]: 23% and 32% | Population Mitotic Cells (%) [6]: 72% and 63% | Population Normal (%) [6]: 95% and 94% | Population Pyknosed Nuclei (%) [6]: 6% and 7% | Population Tubulin-Different-Phenotype (%) [6]: 15% and 17% | Total Cell Count [6]: 767 and 618
